Data published in ChEMBL document CHEMBL1938261, “Discovery of novel α7 nicotinic acetylcholine receptor ligands via pharmacophoric and docking studies of benzylidene anabaseine analogs” (Bioorg Med Chem Lett, 2012).

Assays:
[1] = target: T1, Neuronal acetylcholine receptor; alpha4/beta2 (Homo sapiens, UniProt P17787+P43681); experiment: Displacement of [3H]epibatidine from human alpha4beta2 nAchR expressed in SH-EP1 cells at 5 uM; type: cell-based
Summary of the method: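 Percent inhibition of control [3H]-epibatidine binding to human α4β2 expressed in SH-EP1 cells, with test compound at 5 μM. Reported ± standard error, with replicate number per value.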

[2] = target: Neuronal acetylcholine receptor; alpha3/beta4 (Homo sapiens) (UniProt P30926+P32297); experiment: Displacement of [3H]epibatidine from human alpha3beta4 nAchR expressed in SH-SY5Y cells at 5 uM; type: cell-based
Summary of the method: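 Radioligand displacement using [3H]-epibatidine on SH-SY5Y cell membranes (ganglion-type nicotinic receptors). Compounds tested at 5 μM; percent inhibition of control radioligand binding reported, with the number of replicates given for each result.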

[3] = Displacement of [3H]methyllycaconitine from rat alpha7 nAchR in rat hippocampal membrane; type: cell membranes, Hippocampus
Summary of the method: (§1)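 α7 sites on rat hippocampal membranes, labelled with [3H]-methyllycaconitine. Inhibition of binding measured over a seven-point dose-response curve, with replicates averaged at each point. IC50 taken by least-squares non-linear regression against log concentration. Ki given ± standard error, with replicate number per value.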

[4] = target: T1, Neuronal acetylcholine receptor; alpha4/beta2; experiment: Displacement of [3H]epibatidine from human alpha4beta2 nAchR expressed in SH-EP1 cells; type: cell-based
Summary of the method: as §1, with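 “Human α4β2 heterologously expressed in SH-EP1 cells,” for “α7 sites on rat hippocampal membranes,”, “[3H]-epibatidine.” for “[3H]-methyllycaconitine.”, “reported” for “given”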

[5] = (§2) Partial agonist activity at rat alpha7 nAchR by patch clamp assay; type: functional
Rattus norvegicus = species: Rattus norvegicus; experiment: as §2; type: functional

T1 sequence (P17787 whole entry): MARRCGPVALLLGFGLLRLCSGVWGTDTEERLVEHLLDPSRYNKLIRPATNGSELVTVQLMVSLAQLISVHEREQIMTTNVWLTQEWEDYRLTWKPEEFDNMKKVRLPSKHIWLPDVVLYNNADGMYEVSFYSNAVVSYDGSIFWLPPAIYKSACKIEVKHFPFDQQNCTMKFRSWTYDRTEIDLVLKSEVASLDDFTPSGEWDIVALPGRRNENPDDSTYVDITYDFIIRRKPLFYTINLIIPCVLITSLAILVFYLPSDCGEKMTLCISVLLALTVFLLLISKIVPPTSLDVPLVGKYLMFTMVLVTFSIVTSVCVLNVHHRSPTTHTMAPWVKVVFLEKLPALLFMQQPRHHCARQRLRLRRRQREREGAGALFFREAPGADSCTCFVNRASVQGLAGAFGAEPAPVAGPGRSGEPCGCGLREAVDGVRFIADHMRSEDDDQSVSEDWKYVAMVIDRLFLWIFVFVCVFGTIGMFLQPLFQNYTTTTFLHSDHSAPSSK
T1 sequence (P43681 whole entry): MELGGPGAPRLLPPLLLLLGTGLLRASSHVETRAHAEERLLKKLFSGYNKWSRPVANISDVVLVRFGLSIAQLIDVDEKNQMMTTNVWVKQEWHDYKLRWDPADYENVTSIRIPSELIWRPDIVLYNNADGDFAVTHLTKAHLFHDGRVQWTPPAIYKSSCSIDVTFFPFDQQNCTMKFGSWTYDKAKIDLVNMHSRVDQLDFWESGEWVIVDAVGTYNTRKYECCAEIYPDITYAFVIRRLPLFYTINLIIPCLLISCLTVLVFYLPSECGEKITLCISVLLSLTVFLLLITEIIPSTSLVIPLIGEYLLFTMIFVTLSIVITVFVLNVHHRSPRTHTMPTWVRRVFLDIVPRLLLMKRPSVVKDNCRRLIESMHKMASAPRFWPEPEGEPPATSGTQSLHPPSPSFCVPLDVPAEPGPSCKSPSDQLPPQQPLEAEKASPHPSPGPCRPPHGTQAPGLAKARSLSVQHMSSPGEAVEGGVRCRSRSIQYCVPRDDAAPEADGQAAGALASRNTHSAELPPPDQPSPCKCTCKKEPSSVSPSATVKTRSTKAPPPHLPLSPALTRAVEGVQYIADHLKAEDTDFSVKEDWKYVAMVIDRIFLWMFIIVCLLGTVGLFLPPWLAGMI

| Compound | inhibition [1] | Ki [3] | also measured |
| --- | --- | --- | --- |
| COc1cc(O)ccc1/C=C1\CCCN=C1c1cccnc1 | 97% | – | inhibition [2]: 75% |
| O=C1CC(c2ccco2)=NCC2(CN3CCC2CC3)N1 (stereo not given) | 14% | 150 nM | – |
| Oc1ccccc1C1=NC2(CN1)CN1CCC2CC1 (stereo not given) | 4% | 290 nM | – |
| COc1ccccc1C1=NCC2(CN3CCC2CC3)NC(=O)C1 (stereo not given) | 7% | 110 nM | – |
| C1=NCC2(CN3CCC2CC3)NC=C1c1ccccc1 (stereo not given) | 6% | – | – |
| COc1ccc(C2=NCC3(CN4CCC3CC4)NC(=O)C2)cc1 (stereo not given) | 42% | 42 nM | – |
| OC1=CC(c2ccccc2)=NCC2(CN3CCC2CC3)N1 (stereo not given) | 15% | 140 nM | – |
| COc1ccc(/C=C2\CCCN=C2c2cccnc2)c(OC)c1 [GTS-21] | – | 1300 nM | Ki [4]: 51 nM |
| c1ccc(C2=NC3(CN2)CN2CCC3CC2)cc1 (stereo not given) | 11% | – | – |
| c1ccc2oc(C3=NC4(CN3)CN3CCC4CC3)cc2c1 (stereo not given) | 4% | – | – |
| COc1cccc(C2=NCC3(CN4CCC3CC4)NC(=O)C2)c1 (stereo not given) | 12% | 87 nM | – |
| Oc1c(C2=NC3(CN2)CN2CCC3CC2)oc2ccccc12 (stereo not given) | 32% | 7 nM | EC50 [5]: 600 nM; Emax (Rattus norvegicus): 53% |
| O=C1NCC2(CN3CCC2CC3)NC(=O)C1c1ccccc1 (stereo not given) | 2% | – | – |
| Nc1c(C2=NC3(CN2)CN2CCC3CC2)oc2ccccc12 (stereo not given) | 9% | 120 nM | – |
| O=C1CC(c2ccc(Br)s2)=NCC2(CN3CCC2CC3)N1 (stereo not given) | 62% | 77 nM | – |
| O=C1CC(c2cccs2)=NCC2(CN3CCC2CC3)N1 (stereo not given) | 20% | 58 nM | – |
